Results as given in ChEMBL document CHEMBL1155904, “Synthesis and evaluation of heteroaryl-ketone derivatives as a novel class of VEGFR-2 inhibitors” (Bioorg Med Chem Lett, 2008).

How the values were obtained:
Format in all cases: ADME, organism-based
Conditions in all cases: read-out: Drug uptake
[1] = Plasma concentration in mouse at 30 mg/kg, ip after 1 hr; parameters: dose 30 mg/kg, route intraperitoneal
In short: (§1)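 Mice dosed intraperitoneally at 30 mg/kg in a vehicle of 5% ethanol, 5% Tween-80, 5% PEG400 and 85% PBS. Plasma drug concentration measured at set times after injection.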

[2] = Plasma concentration in mouse at 30 mg/kg, po after 1 hr; parameters: dose 30 mg/kg, route oral
[3] = Plasma concentration in mouse at 30 mg/kg, ip after 4 hrs; parameters: dose 30 mg/kg, route intraperitoneal; in short: as §1

SMILES	concentration at 1 h [1] [nM]	concentration at 1 h [2] [nM]	concentration at 4 h [3] [nM]
O=C(c1ccccc1NCc1ccc2ncccc2c1)c1n[nH]c2ccccc12	2400	1800	
Cc1ccc2c(c1)c(C(=O)c1ccccc1NCc1ccc3ncccc3c1)cn2C	2900	1800	1100
